In ChEMBL document CHEMBL1147785, “Novel peptidomimetic cysteine protease inhibitors as potential antimalarial agents” (J Med Chem, 2006):
Calls of active or inactive are those of the source. No cut-off for these calls is given here.

What follows are compounds tested against T1, Caspase-6 (Homo sapiens) (UniProt P55212) (assay: Inhibition of human recombinant caspase6 upto 50 uM).
T1 sequence (whole entry): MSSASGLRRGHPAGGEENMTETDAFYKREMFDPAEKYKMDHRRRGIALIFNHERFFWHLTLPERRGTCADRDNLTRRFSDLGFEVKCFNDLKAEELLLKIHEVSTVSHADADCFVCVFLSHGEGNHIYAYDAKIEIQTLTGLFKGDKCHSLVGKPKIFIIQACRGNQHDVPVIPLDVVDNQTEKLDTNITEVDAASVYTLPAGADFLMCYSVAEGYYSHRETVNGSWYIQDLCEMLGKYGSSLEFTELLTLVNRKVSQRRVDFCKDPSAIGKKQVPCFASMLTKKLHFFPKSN
In the case of `O=C(CN1C(=O)[C@@H](COC(=O)Nc2ccc(Cl)cc2C(F)(F)F)N=C(c2ccccc2)c2ccccc21)N[C@H]1CC(=O)OC1O` (some centres undefined), the Activity is reported as “inactive”. For `O=C(CN1C(=O)[C@H](COC(=O)Nc2ccc(Cl)cc2C(F)(F)F)N=C(c2ccccc2)c2ccccc21)N[C@H]1CC(=O)OC1O` (some centres undefined), the Activity was “inactive”. With `O=C(CN1C(=O)[C@@H](COC(=O)Nc2c(F)cc(F)cc2Br)N=C(c2ccccc2)c2ccccc21)N[C@H]1CC(=O)OC1O` (some centres undefined) the Activity was “inactive”.

Each compound was assayed against T2, Falcipain 2 (Plasmodium falciparum, UniProt Q9N6S8) (assay: Inhibition of Plasmodium falciparum recombinant FP2A fused with maltose binding protein).
T2 sequence (Q9N6S8 whole entry): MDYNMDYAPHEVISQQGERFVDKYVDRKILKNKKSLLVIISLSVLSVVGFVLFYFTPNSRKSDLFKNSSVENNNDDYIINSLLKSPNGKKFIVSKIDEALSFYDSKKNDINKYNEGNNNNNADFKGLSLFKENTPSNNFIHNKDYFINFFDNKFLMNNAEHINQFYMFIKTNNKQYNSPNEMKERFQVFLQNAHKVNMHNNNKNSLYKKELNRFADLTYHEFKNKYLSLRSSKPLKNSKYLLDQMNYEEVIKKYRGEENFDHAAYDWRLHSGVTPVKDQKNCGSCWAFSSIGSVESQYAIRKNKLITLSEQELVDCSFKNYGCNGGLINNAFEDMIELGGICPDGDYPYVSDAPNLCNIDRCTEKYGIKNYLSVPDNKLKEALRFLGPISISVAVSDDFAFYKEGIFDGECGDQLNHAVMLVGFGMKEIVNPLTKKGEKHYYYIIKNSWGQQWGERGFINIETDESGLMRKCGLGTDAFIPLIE
Procedure, shortened: (§1)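 Recombinant enzyme expressed in E. coli as a maltose binding protein fusion. Fluorescence assay using the fluorogenic substrate Z-Leu-Arg-AMC, with inhibitor at various concentrations. Hydrolysis rate was compared with DMSO-only negative controls and with positive controls containing a standard papain-family cysteine protease aldehyde inhibitor. Results are given as IC50.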
For `O=C(CN1C(=O)[C@@H](COC(=O)Nc2ccc(Cl)cc2C(F)(F)F)N=C(c2ccccc2)c2ccccc21)N[C@H]1CC(=O)OC1O` (some centres undefined), the IC50 was 8.68 µM. `O=C(CN1C(=O)[C@H](COC(=O)Nc2ccc(Cl)cc2C(F)(F)F)N=C(c2ccccc2)c2ccccc21)N[C@H]1CC(=O)OC1O` (some centres undefined) gave an IC50 of 10.3 µM. `O=C(CN1C(=O)[C@@H](COC(=O)Nc2c(F)cc(F)cc2Br)N=C(c2ccccc2)c2ccccc21)N[C@H]1CC(=O)OC1O` (some centres undefined) showed an IC50 of 19.2 µM.

Each compound was assayed against T3, Falcipain 2B (Plasmodium falciparum, UniProt Q3HTL5) (assay: Inhibition of Plasmodium falciparum recombinant FP2B fused with maltose binding protein).
T3 sequence (Q3HTL5 whole entry): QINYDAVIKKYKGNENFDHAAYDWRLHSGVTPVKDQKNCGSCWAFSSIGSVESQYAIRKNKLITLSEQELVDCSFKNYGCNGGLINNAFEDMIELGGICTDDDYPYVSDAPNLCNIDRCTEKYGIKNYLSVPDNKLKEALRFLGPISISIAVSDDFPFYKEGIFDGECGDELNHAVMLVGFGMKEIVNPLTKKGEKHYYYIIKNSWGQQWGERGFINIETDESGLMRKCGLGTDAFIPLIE
Procedure, shortened: as §1
With `O=C(CN1C(=O)[C@@H](COC(=O)Nc2ccc(Cl)cc2C(F)(F)F)N=C(c2ccccc2)c2ccccc21)N[C@H]1CC(=O)OC1O` (some centres undefined) the IC50 was 25.9 µM. `O=C(CN1C(=O)[C@H](COC(=O)Nc2ccc(Cl)cc2C(F)(F)F)N=C(c2ccccc2)c2ccccc21)N[C@H]1CC(=O)OC1O` (some centres undefined) gave an IC50 of 19.3 µM. With `O=C(CN1C(=O)[C@@H](COC(=O)Nc2c(F)cc(F)cc2Br)N=C(c2ccccc2)c2ccccc21)N[C@H]1CC(=O)OC1O` (some centres undefined) the IC50 was 21.4 µM.

What follows are compounds tested against T4, Caspase-1 (Homo sapiens) (UniProt P29466) (assay: Inhibition of human recombinant caspase1 upto 50 uM).
T4 sequence (whole entry): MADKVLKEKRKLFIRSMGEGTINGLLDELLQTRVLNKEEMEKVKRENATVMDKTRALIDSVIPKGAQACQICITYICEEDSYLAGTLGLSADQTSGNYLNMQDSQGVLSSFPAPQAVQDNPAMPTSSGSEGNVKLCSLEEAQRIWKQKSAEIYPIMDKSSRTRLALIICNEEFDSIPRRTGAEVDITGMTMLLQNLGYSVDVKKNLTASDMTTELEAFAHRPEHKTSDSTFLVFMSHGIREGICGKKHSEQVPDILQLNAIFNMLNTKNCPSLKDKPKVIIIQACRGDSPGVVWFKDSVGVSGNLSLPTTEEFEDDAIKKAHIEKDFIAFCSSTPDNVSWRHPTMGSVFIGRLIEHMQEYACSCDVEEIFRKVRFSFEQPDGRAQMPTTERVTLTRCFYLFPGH
With `O=C(CN1C(=O)[C@@H](COC(=O)Nc2ccc(Cl)cc2C(F)(F)F)N=C(c2ccccc2)c2ccccc21)N[C@H]1CC(=O)OC1O` (some centres undefined) the Activity was “inactive”. `O=C(CN1C(=O)[C@H](COC(=O)Nc2ccc(Cl)cc2C(F)(F)F)N=C(c2ccccc2)c2ccccc21)N[C@H]1CC(=O)OC1O` (some centres undefined) was tested, and the Activity was “inactive”. `O=C(CN1C(=O)[C@@H](COC(=O)Nc2c(F)cc(F)cc2Br)N=C(c2ccccc2)c2ccccc21)N[C@H]1CC(=O)OC1O` (some centres undefined) was tested, and the Activity was “inactive”.

Each compound was assayed against T5, Caspase-4 (Homo sapiens) (UniProt P49662) (assay: Inhibition of human recombinant caspase4 upto 50 uM).
T5 sequence (whole entry): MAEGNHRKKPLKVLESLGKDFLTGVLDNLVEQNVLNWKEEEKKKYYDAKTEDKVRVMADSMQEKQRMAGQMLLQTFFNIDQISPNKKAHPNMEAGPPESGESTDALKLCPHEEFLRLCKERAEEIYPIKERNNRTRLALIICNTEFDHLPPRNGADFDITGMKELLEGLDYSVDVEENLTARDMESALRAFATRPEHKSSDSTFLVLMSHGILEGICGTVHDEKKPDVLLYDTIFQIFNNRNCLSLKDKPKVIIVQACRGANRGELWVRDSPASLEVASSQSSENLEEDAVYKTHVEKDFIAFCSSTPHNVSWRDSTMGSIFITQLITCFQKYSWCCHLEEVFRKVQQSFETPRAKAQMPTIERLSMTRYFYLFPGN
In the case of `O=C(CN1C(=O)[C@@H](COC(=O)Nc2ccc(Cl)cc2C(F)(F)F)N=C(c2ccccc2)c2ccccc21)N[C@H]1CC(=O)OC1O` (some centres undefined), the Activity is reported as “inactive”. With `O=C(CN1C(=O)[C@H](COC(=O)Nc2ccc(Cl)cc2C(F)(F)F)N=C(c2ccccc2)c2ccccc21)N[C@H]1CC(=O)OC1O` (some centres undefined) the Activity was “inactive”. With `O=C(CN1C(=O)[C@@H](COC(=O)Nc2c(F)cc(F)cc2Br)N=C(c2ccccc2)c2ccccc21)N[C@H]1CC(=O)OC1O` (some centres undefined) the Activity was “inactive”.

What follows are compounds tested against T6, Caspase-5 (Homo sapiens) (UniProt P51878) (assay: Inhibition of human recombinant caspase5 upto 50 uM).
T6 sequence (whole entry): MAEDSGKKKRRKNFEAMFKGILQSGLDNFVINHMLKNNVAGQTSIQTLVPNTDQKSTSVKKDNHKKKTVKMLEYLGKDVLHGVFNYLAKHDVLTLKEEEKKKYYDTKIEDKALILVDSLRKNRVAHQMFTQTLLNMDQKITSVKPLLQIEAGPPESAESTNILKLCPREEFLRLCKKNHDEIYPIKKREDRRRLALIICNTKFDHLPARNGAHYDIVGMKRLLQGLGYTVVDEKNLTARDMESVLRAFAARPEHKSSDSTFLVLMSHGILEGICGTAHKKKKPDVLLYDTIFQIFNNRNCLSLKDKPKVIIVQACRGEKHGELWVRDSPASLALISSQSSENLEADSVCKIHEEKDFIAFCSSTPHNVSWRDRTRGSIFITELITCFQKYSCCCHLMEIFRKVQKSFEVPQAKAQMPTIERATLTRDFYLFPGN
For `O=C(CN1C(=O)[C@@H](COC(=O)Nc2ccc(Cl)cc2C(F)(F)F)N=C(c2ccccc2)c2ccccc21)N[C@H]1CC(=O)OC1O` (some centres undefined), the Activity was “inactive”. With `O=C(CN1C(=O)[C@H](COC(=O)Nc2ccc(Cl)cc2C(F)(F)F)N=C(c2ccccc2)c2ccccc21)N[C@H]1CC(=O)OC1O` (some centres undefined) the Activity was “inactive”. In the case of `O=C(CN1C(=O)[C@@H](COC(=O)Nc2c(F)cc(F)cc2Br)N=C(c2ccccc2)c2ccccc21)N[C@H]1CC(=O)OC1O` (some centres undefined), the Activity is reported as “inactive”.

What follows are compounds tested against T7, Caspase-7 (Homo sapiens) (UniProt P55210) (assay: Inhibition of human recombinant caspase7 upto 50 uM).
T7 sequence (whole entry): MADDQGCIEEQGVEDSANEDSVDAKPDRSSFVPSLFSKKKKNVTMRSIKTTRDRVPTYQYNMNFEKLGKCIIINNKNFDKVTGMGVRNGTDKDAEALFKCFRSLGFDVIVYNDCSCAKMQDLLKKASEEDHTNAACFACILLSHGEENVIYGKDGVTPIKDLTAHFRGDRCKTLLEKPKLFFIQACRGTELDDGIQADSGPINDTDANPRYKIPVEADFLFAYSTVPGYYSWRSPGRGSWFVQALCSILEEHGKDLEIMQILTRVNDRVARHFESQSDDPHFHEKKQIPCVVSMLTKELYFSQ
`O=C(CN1C(=O)[C@@H](COC(=O)Nc2ccc(Cl)cc2C(F)(F)F)N=C(c2ccccc2)c2ccccc21)N[C@H]1CC(=O)OC1O` (some centres undefined) was tested, and the Activity was “inactive”. With `O=C(CN1C(=O)[C@H](COC(=O)Nc2ccc(Cl)cc2C(F)(F)F)N=C(c2ccccc2)c2ccccc21)N[C@H]1CC(=O)OC1O` (some centres undefined) the Activity was “inactive”. With `O=C(CN1C(=O)[C@@H](COC(=O)Nc2c(F)cc(F)cc2Br)N=C(c2ccccc2)c2ccccc21)N[C@H]1CC(=O)OC1O` (some centres undefined) the Activity was “inactive”.

Each compound was assayed against Caspase-8 (Homo sapiens) (UniProt Q14790) (assay: Inhibition of human recombinant caspase8 upto 50 uM).
Sequence of Caspase-8 (Homo sapiens) (Q14790 217-374 limits assumed): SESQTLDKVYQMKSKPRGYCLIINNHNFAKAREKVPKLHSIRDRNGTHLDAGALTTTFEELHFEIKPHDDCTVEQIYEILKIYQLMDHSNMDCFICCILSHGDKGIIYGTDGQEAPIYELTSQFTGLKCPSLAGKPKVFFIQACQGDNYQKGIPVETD
Sequence of Caspase-8 (Homo sapiens) (Q14790 385-479 limits assumed): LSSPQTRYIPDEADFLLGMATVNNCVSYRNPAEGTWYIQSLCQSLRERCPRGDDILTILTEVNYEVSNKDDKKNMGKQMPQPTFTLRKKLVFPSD
`O=C(CN1C(=O)[C@@H](COC(=O)Nc2ccc(Cl)cc2C(F)(F)F)N=C(c2ccccc2)c2ccccc21)N[C@H]1CC(=O)OC1O` (some centres undefined) was tested, and the Activity was “inactive”. `O=C(CN1C(=O)[C@H](COC(=O)Nc2ccc(Cl)cc2C(F)(F)F)N=C(c2ccccc2)c2ccccc21)N[C@H]1CC(=O)OC1O` (some centres undefined) was tested, and the Activity was “inactive”. With `O=C(CN1C(=O)[C@@H](COC(=O)Nc2c(F)cc(F)cc2Br)N=C(c2ccccc2)c2ccccc21)N[C@H]1CC(=O)OC1O` (some centres undefined) the Activity was “inactive”.
